# Assay results taken from ChEMBL document CHEMBL1124898, “Novel agents effective against solid tumors: the diarylsulfonylureas. Synthesis, activities, and analysis of quantitative structure-activity relationships” (J Med Chem, 1990).
# How the values were obtained:
# [1] = Antitumor activity in vivo against the 6C3HED lymphosarcoma dosed for 10 days at 150 mg/kg; assay type: functional; conditions: Mus musculus, 192 h, in the assay text read “dosed for 8 days” for “dosed for 10 days”
# Summary of the method: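 Tumor fragments (about 1–2 mm) implanted sc via trochar into a subaxillary site of syngeneic mice (C3H, C57BL/6, Balb/C or DBA/2) or Holtz rats. Groups were 7–10 randomized animals. Compound was suspended in 2.5% Emulphor in 0.9% saline and given orally by gavage or ip, usually from the day after implantation. Tumor volume versus untreated controls was measured one day after the final dose and reported as % inhibition. Scoring bands: +++ 95–100%, ++ 80–94%.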
# CCRF-CEM = test: Concentration required to inhibit growth of CCRF-CEM cells in culture for 72 hr to 50% of control growth; assay type: functional, cell-based; conditions: Homo sapiens
# Rattus norvegicus = test: Hypoglycemic activity expressed as (Maximum reduction in blood glucose in mg/dL relative to predosing glucose level)/(time in hours at which maximum reduction occurred); assay type: functional
# Summary of the method: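 Fed male Sprague-Dawley rats (175–200 g), four per compound, received a single oral gavage dose of 200 mg/kg suspended in 5% acacia. Tail blood was sampled before dosing and at 1, 2, 3 and 5 h, and glucose was measured by glucose oxidase/peroxidase colorimetry. Each rat served as its own control. Value = maximum fall from predose glucose (mg/dL) divided by the hour at which that maximum occurred.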
# [2] = Antitumor activity in vivo against the 6C3HED lymphosarcoma, dosed for 8 days at 300 mg/kg; conditions: Mus musculus, 192 h
# [3] = Antitumor activity in vivo against the 6C3HED lymphosarcoma dosed for 8 days at 150 mg/kg; conditions: Mus musculus, 192 h
Compound,inhibition in vivo at 150 mg/kg [1],IC50 (CCRF-CEM),Ratio (Rattus norvegicus),inhibition in vivo at 300 mg/kg [2],inhibition in vivo at 150 mg/kg [3]
O=C(Nc1ccc(C(F)(F)F)cc1)NS(=O)(=O)c1cccc(C(F)(F)F)c1,39%,15.6 µg/mL,–,–,–
Cc1ccc(S(=O)(=O)NC(=O)Nc2cc(Cl)c(Cl)c(Cl)c2)cc1,–,> 20 µg/mL,0,44%,–
Cc1ccc(S(=O)(=O)NC(=O)Sc2ccc(Cl)cc2)cc1,33%,0.9 µg/mL,–,–,–
Cc1ccc(S(=O)(=O)NC(=O)Nc2ccc(Cl)cc2Cl)cc1,–,> 20 µg/mL,–,39%,–
Cc1ccc(S(=O)(=O)NC(=O)Nc2ccc(Br)cc2)cc1,–,8.2 µg/mL,–,–,100%
O=C(Nc1ccc(Cl)cc1)NS(=O)(=O)c1ccc2c(c1)CCCC2,–,14.6 µg/mL,–,70%,–
O=C(Nc1ccc(C(F)(F)F)cc1)NS(=O)(=O)c1ccc(Cl)c(Cl)c1,85%,15.5 µg/mL,–,–,–
COc1ccc(S(=O)(=O)NC(=O)Nc2ccc(Br)cc2)cc1,99%,14.3 µg/mL,–,–,–
Cc1ccc(S(=O)(=O)NC(=O)Nc2ccccc2Cl)cc1,–,> 20 µg/mL,–,1%,–
Cc1ccccc1S(=O)(=O)NC(=O)Nc1ccc(C(F)(F)F)cc1,67%,13.7 µg/mL,–,–,–
Cc1ccc(S(=O)(=O)NC(=O)Nc2nc(C)cc(C)n2)cc1,–,> 20 µg/mL,–,0%,–
Cc1ccc(S(=O)(=O)NC(=O)Nc2ccc([N+](=O)[O-])cc2)cc1,–,7.4 µg/mL,–,34%,–
Cc1ccc(S(=O)(=O)NC(=O)Nc2ccc(F)c(F)c2)cc1,–,12.8 µg/mL,–,60%,–
CC(C)(C)c1ccc(S(=O)(=O)NC(=O)Nc2ccc(Cl)cc2)cc1,–,13.5 µg/mL,–,84%,–
CCCCOC(=O)c1ccc(NC(=O)NS(=O)(=O)c2ccc(C)cc2)cc1,–,> 20 µg/mL,–,0%,–
O=C(Nc1ccc(Cl)cc1)NS(=O)(=O)c1cccc(Cl)c1,98%,9 µg/mL,–,–,–
COc1ccc(S(=O)(=O)NC(=O)Nc2ccc(C(F)(F)F)cc2)cc1,–,8 µg/mL,–,–,100%
COc1ccc(NC(=O)NS(=O)(=O)c2ccc(C)cc2)cc1OC,–,> 20 µg/mL,–,12%,–
COC(=O)c1ccc(S(=O)(=O)NC(=O)Nc2ccc(C(F)(F)F)cc2)cc1,0%,2.6 µg/mL,–,–,–
CCc1ccc(S(=O)(=O)NC(=O)Nc2ccc(Cl)cc2)cc1,–,7.5 µg/mL,–,–,100%
O=C(Nc1ccc(Br)cc1)NS(=O)(=O)c1ccc(Br)cc1,–,14.1 µg/mL,–,–,100%
O=C(Nc1ccc(Cl)c(Cl)c1)NS(=O)(=O)c1ccc(Cl)cc1,85%,9.9 µg/mL,–,–,–
Cc1ccc(S(=O)(=O)NC(=O)Nc2ccc(F)cc2)cc1,–,17.4 µg/mL,–,95%,–
Cc1ccc(S(=O)(=O)NC(=O)Nc2ccc(CC#N)cc2)cc1,–,> 20 µg/mL,–,10%,–
O=C(Nc1ccc(Br)cc1)NS(=O)(=O)c1ccccc1,82%,7.1 µg/mL,–,–,–
